# Activity calls are given as the source filed them. No cut-off for these calls is given here.
# How the values were obtained:
# [1] = target: D-amino-acid oxidase (Homo sapiens, UniProt P14920, Y224A); assay: (§1) Inhibition of human recombinant N-terminal His-tagged DAO Y224A mutant expressed in Escherichia coli BL21(DE3) using D-alanine as substrate after 10 mins by Lineweaver-Burk plot analysis
# [2] = tested on: D-amino-acid oxidase (Homo sapiens), P14920 [Y224A]; assay: as §1
# [3] = target: T1, D-amino-acid oxidase (Homo sapiens, UniProt P14920); assay: Binding affinity to human recombinant N-terminal His-tagged DAO expressed in Escherichia coli BL21(DE3) at 40 uM after 2 to 30 mins by absorption spectra analysis; settings: 200 uM, in the assay text read “at 200 uM” for “at 40 uM”
# In short: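 Purified enzyme at 1.7 μg/μL in 10 mM sodium pyrophosphate pH 8.3 with 2 mM EDTA, 5 mM 2-mercaptoethanol, 10% (v/v) glycerol; wavelength scans at 25 °C before and after compound addition (final 40 μM or 200 μM depending on compound), recorded at indicated times; binding inferred from perturbation of the absorption spectrum.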
# Target sequence in this assay (P14920 whole entry, looked up): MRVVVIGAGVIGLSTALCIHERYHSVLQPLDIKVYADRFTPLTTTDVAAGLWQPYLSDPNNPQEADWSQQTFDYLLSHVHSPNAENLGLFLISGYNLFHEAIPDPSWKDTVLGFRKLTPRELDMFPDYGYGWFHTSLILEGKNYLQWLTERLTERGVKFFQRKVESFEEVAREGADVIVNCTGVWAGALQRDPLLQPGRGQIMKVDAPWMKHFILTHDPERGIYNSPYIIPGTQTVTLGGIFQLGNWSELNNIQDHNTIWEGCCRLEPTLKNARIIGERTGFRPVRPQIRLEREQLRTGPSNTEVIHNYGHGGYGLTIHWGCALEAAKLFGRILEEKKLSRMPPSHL
# [4] = target: T1, D-amino-acid oxidase; assay: Competitive inhibition of human recombinant N-terminal His-tagged DAO expressed in Escherichia coli BL21(DE3) using D-alanine as substrate by Lineweaver-Burk plot analysis
# In short: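 Purified N-terminal His-tagged human DAO from E. coli BL21(DE3)pLysS. Colorimetric 2-oxo acid assay in air-saturated 40 mM sodium pyrophosphate pH 8.3 with catalase, 60 μM FAD and 0.5–40 mM D-Ala, 37 °C for 10 min. Stopped with TCA, derivatized with 2,4-dinitrophenylhydrazine, read at A445. Lineweaver–Burk plots; Ki confirmed by slope replot against inhibitor concentration. Three independent experiments.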
# Target sequence in this assay (P14920 whole entry, looked up): as above
# [5] = tested on: D-amino-acid oxidase (Homo sapiens), P14920 [Y224F]; assay: (§2) Inhibition of human recombinant N-terminal His-tagged DAO Y224F mutant expressed in Escherichia coli BL21(DE3) using D-alanine as substrate after 10 mins by Lineweaver-Burk plot analysis
# D-amino-acid oxidase (Homo sapiens), P14920 [Y224F], sequence (P14920 whole entry Y224F): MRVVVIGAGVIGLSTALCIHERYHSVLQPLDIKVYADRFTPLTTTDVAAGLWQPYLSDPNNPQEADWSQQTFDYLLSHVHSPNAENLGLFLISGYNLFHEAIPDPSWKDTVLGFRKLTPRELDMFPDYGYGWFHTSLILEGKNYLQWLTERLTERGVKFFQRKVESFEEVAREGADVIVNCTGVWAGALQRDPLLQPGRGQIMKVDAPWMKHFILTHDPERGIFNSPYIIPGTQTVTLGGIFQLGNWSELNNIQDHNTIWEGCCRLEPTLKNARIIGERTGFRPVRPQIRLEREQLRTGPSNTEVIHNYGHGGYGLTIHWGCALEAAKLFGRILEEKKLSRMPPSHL
# [6] = target: D-amino-acid oxidase (Homo sapiens, UniProt P14920, Y224F); assay: as §2
# D-amino-acid oxidase (Homo sapiens, UniProt P14920, Y224F), sequence (P14920 whole entry Y224F): as above
# [7] = target: T2, D-aspartate oxidase (Homo sapiens) (UniProt Q99489); assay: (§3) Inhibition of human recombinant N-terminal His-tagged DDO expressed in Escherichia coli BL21(DE3) using D-aspartate as substrate by colorimetric assay
# T2 sequence (whole entry): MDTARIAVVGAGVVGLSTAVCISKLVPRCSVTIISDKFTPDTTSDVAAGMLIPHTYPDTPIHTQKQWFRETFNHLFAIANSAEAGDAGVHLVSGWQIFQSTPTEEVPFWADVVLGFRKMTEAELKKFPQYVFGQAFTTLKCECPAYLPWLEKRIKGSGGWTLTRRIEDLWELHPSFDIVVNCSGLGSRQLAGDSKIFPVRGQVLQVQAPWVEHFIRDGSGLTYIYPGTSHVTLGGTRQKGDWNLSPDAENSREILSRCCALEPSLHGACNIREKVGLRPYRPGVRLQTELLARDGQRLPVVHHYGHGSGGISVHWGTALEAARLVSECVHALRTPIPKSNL
# In short: (§4)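 Purified enzyme (0.23–4.2 μg) with 10 mM D-Asp in air-saturated 40 mM sodium pyrophosphate pH 8.3, 23 U catalase, 60 μM FAD; 37 °C, 10 min; trichloroacetic acid stop; 2-oxo acid measured as 2,4-dinitrophenylhydrazone at A445.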
# [8] = target: T3, D-aspartate oxidase (Homo sapiens, UniProt Q99489); assay: as §3; in short: as §4
# T3 sequence (Q99489 whole entry): T2 sequence (whole entry)
# [9] = target: T1, D-amino-acid oxidase; assay: Inhibition of human recombinant N-terminal His-tagged DAO expressed in Escherichia coli BL21(DE3) using D-serine as substrate by colorimetric assay
# [10] = tested on: HEK293/NEO; assay: Effect on L-alanine level in G418-resistant HEK293/NEO cells at 83 uM by HPLC analysis relative to vehicle-treated control; format: functional, cell-based; settings: Homo sapiens
# In short: (§5)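 293/NEO (empty-vector, G418-selected) or 293.HA-hDAO-24 (stable N-terminal HA-tagged human DAO) cells, 1 × 10^6 seeded, maintained in DMEM/10% FBS/800 μg/mL G418; next day fresh medium, compound or vehicle (5% DMSO solution) for 30 min, then 17 mM D-Ala for 24 h. Methanol extraction; D-/L-Ala by OPA/NAC derivatization HPLC with fluorescence; mean ± SD of three assays; Dunnett test vs vehicle.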
# [11] = tested on: HEK293; assay: Effect on L-alanine level in G418-resistant HEK293 cells at 83 uM by HPLC analysis relative to vehicle-treated control; format: functional, cell-based; settings: Homo sapiens; in short: as §5
# [12] = target: T1, D-amino-acid oxidase; assay: Inhibition of human recombinant N-terminal His-tagged DAO expressed in Escherichia coli BL21(DE3) using D-alanine as substrate by colorimetric assay
# [13] = target: T4, Serine racemase (Homo sapiens) (UniProt Q9GZT4); assay: (§6) Inhibition of human recombinant N-terminal His-tagged serine racemase expressed in Escherichia coli BL21(DE3) using L-serine as substrate after 10 mins by fluorescence assay
# T4 sequence (whole entry): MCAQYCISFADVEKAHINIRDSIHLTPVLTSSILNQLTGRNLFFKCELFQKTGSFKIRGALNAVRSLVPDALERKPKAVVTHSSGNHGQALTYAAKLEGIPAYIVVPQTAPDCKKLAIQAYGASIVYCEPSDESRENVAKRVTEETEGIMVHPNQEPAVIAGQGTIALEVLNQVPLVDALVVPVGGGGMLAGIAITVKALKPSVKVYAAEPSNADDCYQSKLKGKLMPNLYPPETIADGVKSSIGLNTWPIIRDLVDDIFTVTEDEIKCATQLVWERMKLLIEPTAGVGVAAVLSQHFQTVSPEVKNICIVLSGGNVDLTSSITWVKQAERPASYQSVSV
# In short: (§7)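 Purified enzyme (30 μg) in 40 mM Tris-HCl pH 8.0, 60 μM pyridoxal phosphate, 1 mM MgCl2, ATP, 1 mM dithiothreitol, 10 mM L-Ser, with compound; 37 °C, 10 min; methanol stop. D-Ser quantified by OPA/Boc-L-cysteine derivatization and reversed-phase HPLC fluorescence (ex 344, em 443 nm).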
# [14] = target: T5, Serine racemase (Homo sapiens, UniProt Q9GZT4); assay: as §6; in short: as §7
# T5 sequence (Q9GZT4 whole entry): T4 sequence (whole entry)
# [15] = target: T1, D-amino-acid oxidase; assay: Inhibition of human recombinant DAO expressed in G418-resistant HEK293/NEO cells assessed as effect on D-alanine level at 83 uM incubated for 30 mins prior to D-alanine addition measured after 24 hrs by HPLC analysis relative to vehicle-treated control; format: cell-based
# In short: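 HEK293 cells stably carrying HA-tagged human DAO (clone 293.HA-hDAO-24) or empty vector (293/NEO), seeded at 1 × 10^6. Next day, fresh medium and 83 μM compound or vehicle (5% DMSO solution) for 30 min, then 17 mM D-Ala for 24 h. Cells methanol-extracted; D-/L-Ala by OPA/NAC-derivatized HPLC. Three independent assays, Dunnett test vs vehicle.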
# Target sequence in this assay (P14920 whole entry, looked up): as the sequence (P14920 whole entry, looked up) above
# [16] = tested on: HEK293; assay: Effect on L-alanine level in G418-resistant HEK293 cells at 17 uM by HPLC analysis relative to vehicle-treated control; format: functional, cell-based; settings: Homo sapiens; in short: as §5
# [17] = target: T1, D-amino-acid oxidase; assay: Inhibition of human recombinant N-terminal His-tagged DAO expressed in Escherichia coli BL21(DE3) using D-alanine as substrate by Lineweaver-Burk plot analysis
# Target sequence in this assay (P14920 whole entry): as the sequence (P14920 whole entry, looked up) above
# [18] = target: T1, D-amino-acid oxidase; assay: Inhibition of human recombinant N-terminal His-tagged DAO expressed in Escherichia coli BL21(DE3) using D-alanine as substrate assessed as residual activity at 10000 uM by colorimetric assay relative to control
# In short: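 Purified enzyme (0.23–4.2 μg) in air-saturated 40 mM sodium pyrophosphate pH 8.3, 23 U catalase, 60 μM FAD, 10 mM D-amino acid substrate, with compound; 37 °C, 10 min; stopped with trichloroacetic acid. 2-Oxo acid reacted with 2,4-dinitrophenylhydrazine, A445 read against substrate-free blank.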
# Target sequence in this assay (P14920 whole entry, looked up): as above
# [19] = tested on: HEK293/NEO; assay: Effect on L-alanine level in G418-resistant HEK293/NEO cells at 17 uM by HPLC analysis relative to vehicle-treated control; format: functional, cell-based; settings: Homo sapiens; in short: as §5
# [20] = target: T1, D-amino-acid oxidase; assay: Binding affinity to human recombinant N-terminal His-tagged DAO expressed in Escherichia coli BL21(DE3) at 200 uM after 2 to 30 mins by absorption spectra analysis
# Target sequence in this assay (P14920 whole entry, looked up): as above
# [21] = target: T1, D-amino-acid oxidase; settings: HEK293, 83 uM
# Target sequence in this assay (P14920 whole entry, looked up): as above
# D-amino-acid oxidase (Homo sapiens), P14920 [Y224A], sequence (P14920 whole entry Y224A): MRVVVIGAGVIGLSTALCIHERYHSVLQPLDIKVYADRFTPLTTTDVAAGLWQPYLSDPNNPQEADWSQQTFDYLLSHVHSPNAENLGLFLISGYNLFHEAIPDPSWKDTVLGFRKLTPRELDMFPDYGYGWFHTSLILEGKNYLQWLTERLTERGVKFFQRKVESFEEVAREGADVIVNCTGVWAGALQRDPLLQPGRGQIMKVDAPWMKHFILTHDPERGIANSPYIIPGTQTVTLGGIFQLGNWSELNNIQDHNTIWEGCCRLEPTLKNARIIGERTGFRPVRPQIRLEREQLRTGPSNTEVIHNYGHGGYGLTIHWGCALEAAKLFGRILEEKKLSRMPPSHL
# D-amino-acid oxidase (Homo sapiens, UniProt P14920, Y224A), sequence (P14920 whole entry Y224A): as above
Structure (SMILES),inhibition [7],IC50 [8] [mM],IC50 [9] [mM],inhibition [12],inhibition [13],IC50 [14] [mM],also measured
O=C(O)CC(=O)O [MALONIC ACID],Dose-dependent effect,1.35,> 10,,Dose-dependent effect,0.0249,Activity [3]: inactive
Oc1nc(-c2ccccc2)no1,,,> 5,,,,
Nc1cncc(C(=O)O)c1,,,> 2.5,,,,
NC[C@H](O)c1ccc(O)c(O)c1 [NOREPINEPHRINE],,,> 10,,,,
CNCC(=O)c1ccc(O)c(O)c1 [ADRENALONE],,,> 1,,,,
O=C(O)c1cn2ccccc2n1,,,> 2.5,,,,
O=C(O)C(O)C(O)C(=O)O (stereo unspecified),,3.92,> 10,,,2.82,

# Now from value to molecule, other results behind:
inhibition [7],IC50 [8] [mM],IC50 [9] [mM],inhibition [12],inhibition [13],IC50 [14] [mM],Structure (SMILES),also measured
Dose-dependent effect,> 10,0.0285,Dose-dependent effect,Dose-dependent effect,5.28,O=C(O)c1cc2c(s1)CCC2,Ki [1]: 0.00459 mM; inhibition [2]: Dose-dependent effect; Activity [3]: Active; inhibition [4]: Active; inhibition [5]: Dose-dependent effect; Ki [6]: 0.0144 mM; inhibition [9]: Dose-dependent effect; Activity [10]: inactive; Activity [11]: inactive; IC50 [12]: 0.0598 mM; inhibition [15]: inactive; Activity [16]: inactive; Ki [17]: 0.00992 mM
Dose-dependent effect,> 10,0.666,Dose-dependent effect,Dose-dependent effect,5.72,CCc1cc(C(=O)O)sc1C,IC50 [12]: 1.1 mM
Dose-dependent effect,> 10,6.27,Dose-dependent effect,Dose-dependent effect,8.39,O=C(O)/C=C/c1cccc(O)c1,inhibition [9]: Dose-dependent effect; IC50 [12]: > 10 mM; Activity [18]: 51.5%
,,> 10,,,,O=C(O)c1ccc2cccnc2n1,
Dose-dependent effect,> 10,,Dose-dependent effect,Dose-dependent effect,8.21,O=C(O)c1ccsc1,inhibition [2]: Dose-dependent effect; inhibition [4]: Active; inhibition [5]: Dose-dependent effect; Activity [19]: inactive; Activity [20]: Active; inhibition [9]: Dose-dependent effect; Activity [10]: inactive; Activity [11]: inactive; inhibition [15]: inactive; inhibition [21]: Active; Activity [16]: inactive

# From ChEMBL document CHEMBL2321703, “Identification of novel D-amino acid oxidase inhibitors by in silico screening and their functional characterization in vitro” (J Med Chem, 2013)
